What all share (assay type): biochemical
The target of assay [1] is T1, human TPST-2 (Homo sapiens, UniProt O60704).
T1 sequence (O60704 25-377 limits assumed): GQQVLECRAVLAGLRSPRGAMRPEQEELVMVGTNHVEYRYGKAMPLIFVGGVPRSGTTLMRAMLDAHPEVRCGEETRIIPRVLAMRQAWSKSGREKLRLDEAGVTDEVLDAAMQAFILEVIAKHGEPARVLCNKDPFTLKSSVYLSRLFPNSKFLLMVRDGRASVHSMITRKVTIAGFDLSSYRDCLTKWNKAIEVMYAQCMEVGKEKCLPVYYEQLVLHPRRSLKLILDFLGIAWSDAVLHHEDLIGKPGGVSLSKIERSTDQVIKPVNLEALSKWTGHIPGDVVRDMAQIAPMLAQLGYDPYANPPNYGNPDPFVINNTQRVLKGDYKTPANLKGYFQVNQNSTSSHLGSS
Put plainly: LC-MS initial-velocity kinetics, Reaction 1: sulfation of nonCCR8. The essentials:
(§1)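 Enzyme was soluble HPC4-epitope-tagged human TPST-2 (transferrin signal peptide), affinity-purified from stably transfected CHO-K1 cells. PAPS and peptide were varied as a matrix in 20 mM MOPS pH 7.5, 100 mM NaCl, 10% glycerol at 30 °C. Reactions started with 250–750 nM enzyme, ran 6–20 min, and were quenched with methanol (0.5 µM final internal standard). Product was read by RP-LC negative-ESI SIM against a calibration curve. Data were fit to the ping-pong equation; kcat/Km came from fitted constants.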

Assay [2] deals with T1, human TPST-2. Put plainly: LC-MS initial-velocity kinetics, Reaction 2: sulfation of sY15CCR8. The essentials: as §1
For assay [3], the target named is T1, human TPST-2. Put plainly: Product inhibition by PAP, Reaction 1. The essentials: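 Initial rates of nonCCR8 sulfation by HPC4-purified soluble human TPST-2 were measured at fixed PAP levels. Buffer was 20 mM MOPS pH 7.5, 100 mM NaCl, 10% glycerol, 30 °C. Reactions were quenched with methanol containing internal standard, and product was quantified by LC-ESI-MS SIM. Data were fit by nonlinear regression to competitive or noncompetitive inhibition equations. Two or three independent experiments.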

Assay [4] deals with T1, human TPST-2. Put plainly: Product inhibition by PAP, Reaction 2. The following applies: pH 7.5, 30°C.
For assay [5], the target named is T1, human TPST-2. Put plainly: 35S-sulfation of factor IX by TPST-2. The following applies: with (lane 1) or without (lane 2) TPST-2; 6 h at 37°C, pH 6.9; autoradiography.

`Nc1ncnc2c1ncn2[C@@H]1O[C@H](COP(=O)(O)OS(=O)(=O)O)[C@@H](OP(=O)(O)O)[C@H]1O` [PAPS, 3′-phosphoadenosine 5′-phosphosulfate, reference compound]: the “substrate preference by specificity constants, Reaction 1” value on human TPST-2 [1] (PAPS compared with nonCCR8) is “preferred substrate over nonCCR8”. The “specificity constant kcat/Km for PAPS” value on human TPST-2 [1] (Reaction 1, for PAPS, calculated from Table 1 values) was 590 M⁻¹ s⁻¹. The “specificity constant kcat/Km of PAPS” value on human TPST-2 [2] (Reaction 2, for PAPS, calculated from Table 1 values) was 280 M⁻¹ s⁻¹.
With `Nc1ncnc2c1ncn2[C@@H]1O[C@H](COP(=O)(O)O)[C@@H](OP(=O)(O)O)[C@H]1O` [PAP], the “PAP inhibition patterns, Reaction 1, compared with Reaction 2” value on human TPST-2 [3] (Reaction 1, with respect to PAPS and nonsulfated CCR8, data not shown) was “The same PAP inhibition patterns were observed with respect to PAPS and nonsulfated CCR8 substrates”. At human TPST-2 [3] (Reaction 1, pH 7.5, 30°C, mean of two or three independent experiments), the “KI', product inhibition constant for PAP versus nonCCR8” value is 1200 nM. The “PAP inhibition mode with respect to PAPS” value on human TPST-2 [4] (PAPS varied 5-25 µM, sY15CCR8 25 µM) is listed as “competitively”. The “PAP inhibition mode with respect to sY15CCR8” value on human TPST-2 [4] (sY15CCR8 varied 5-25 µM, PAPS 25 µM) is reported as “noncompetitively”.
VTDYYYPDI [nonCCR8]: at human TPST-2 [1] (Reaction 1, for nonCCR8, calculated from Table 1 values), the “specificity constant kcat/Km” value is 270 M⁻¹ s⁻¹. In addition, at human TPST-2 [1] (Reaction 1, calculated from intercept replots, pH 7.5, 30°C), the “estimated Vmax” value was 6.7 mU/mg protein. Further, at human TPST-2 [1] (ratio to Km of sY15CCR8), the “Km of nonsulfated CCR8 peptide relative to monosulfated peptide” value is given as “at least five”.
In the case of VTDsYYYPDI [sY15CCR8], the “specificity constant kcat/Km of sY15CCR8” value on human TPST-2 [2] (Reaction 2, for sY15CCR8, calculated from Table 1 values) is 430 M⁻¹ s⁻¹. Also, the “estimated Vmax” value on human TPST-2 [2] (Reaction 2, from intercept replots, pH 7.5, 30°C) is listed as 1.7 mU/mg protein. Moreover, the “substrate preference by specificity constants, Reaction 2” value on human TPST-2 [2] (sY15CCR8 compared with PAPS) is “preferred than PAPS”. At human TPST-2 [2] (sY15CCR8 compared with nonCCR8), the “substrate suitability by kcat/Km” value was “more suitable substrate than nonCCR8”.
For the compound “factor IX: recombinant human factor IX, BeneFIX, Wyeth Pharmaceuticals Inc.”, in the assay with human TPST-2 [5], the “35S-sulfuryl group transfer to factor IX” value is reported as “occurred only in the presence TPST-2”.

These data come from PMC3088362 (Journal of the American Society for Mass Spectrometry, 2010).
